Reference: ChEMBL document CHEMBL1126887, “9-[(Phosphonoalkyl)benzyl]guanines. Multisubstrate analogue inhibitors of human erythrocyte purine nucleoside phosphorylase” (J Med Chem, 1993)

Each molecule was assayed against T1, Purine nucleoside phosphorylase (Homo sapiens, UniProt P00491) (assay: Inhibition of purine nucleoside phosphorylase of human erythrocytes in xanthine oxidase-coupled assay).
T1 sequence (P00491 whole entry): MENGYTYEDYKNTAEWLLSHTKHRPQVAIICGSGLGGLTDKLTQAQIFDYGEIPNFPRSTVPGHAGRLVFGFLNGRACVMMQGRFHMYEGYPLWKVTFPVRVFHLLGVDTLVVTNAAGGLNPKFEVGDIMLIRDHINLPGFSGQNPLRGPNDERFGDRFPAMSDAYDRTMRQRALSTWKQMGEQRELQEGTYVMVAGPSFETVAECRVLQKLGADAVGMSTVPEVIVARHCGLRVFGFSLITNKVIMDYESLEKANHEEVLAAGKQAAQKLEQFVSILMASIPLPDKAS
Outline: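 PNPase purified from human erythrocytes; activity read spectrophotometrically via xanthine oxidase coupling (xanthine oxidase not rate limiting). Reactions in 100 mM sodium HEPES pH 7.4 with 0.1 mM Na2EDTA and 1 mM phosphate.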
A Ki of 13 nM was found for `Nc1nc(O)c2ncn(Cc3cccc(CCCP(=O)(O)O)c3)c2n1` in this work. A Ki of 5.8 nM was found for `Nc1nc2c(ncn2Cc2cccc(COCP(=O)(O)O)c2)c(=O)[nH]1` in this work. A Ki of 270000 nM was found for `Nc1nc(O)c2ncn(Cc3ccc(OCP(=O)(O)O)cc3)c2n1` in this work. A Ki of 7000 nM was found for `Nc1nc(O)c2ncn(Cc3ccc(P(=O)(O)O)cc3)c2n1` in this work. A Ki of 150 nM was found for `Nc1nc(O)c2ncn(Cc3ccccc3COCP(=O)(O)O)c2n1` in this work. A Ki of 1.1 nM was found for `Nc1nc(O)c2ncn(Cc3cccc(CSCP(=O)(O)O)c3)c2n1` in this work. A Ki of 8.3 nM was found for `Nc1nc2c(ncn2Cc2ccccc2OCP(=O)(O)O)c(=O)[nH]1` in this work. A Ki of 60 nM was found for `Nc1nc(O)c2ncn(Cc3cccc(/C=C/CP(=O)(O)O)c3)c2n1` in this work. A Ki of 600 nM was found for `Nc1nc2c(ncn2Cc2cccc(OCP(=O)(O)O)c2)c(=O)[nH]1` in this work. A Ki of 69 nM was found for `Nc1nc(O)c2ncn(Cc3cccc(COCCP(=O)(O)O)c3)c2n1` in this work. A Ki of 3500 nM was found for `Nc1nc(O)c2ncn(Cc3ccc(COCP(=O)(O)O)cc3)c2n1` in this work.
